Laboratory results: ChEMBL document CHEMBL1132105, “Substituted analogues of GV150526 as potent glycine binding site antagonists in animal models of cerebral ischemia” (J Med Chem, 1999)

How the values were obtained:
Glutamate NMDA receptor = test: Inhibition of [3H]glycine binding to N-methyl-D-aspartate glutamate receptor in synaptic membranes of rat cerebral cortex; format: cell membranes
How it was run: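 Crude synaptic membranes from adult rat cerebral cortex; 20 nM [3H]glycine, 50 mM Tris/citrate pH 7.10, 20 min at 4 °C. Seven concentrations in duplicate; stock 5 mM in DMSO. Ki from at least six-point inhibition curves by nonlinear fitting; geometric mean of at least three experiments.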

Albumin = Albumin (Rattus norvegicus, UniProt P02770); test: Binding to rat serum albumin
Albumin, sequence (P02770 whole entry): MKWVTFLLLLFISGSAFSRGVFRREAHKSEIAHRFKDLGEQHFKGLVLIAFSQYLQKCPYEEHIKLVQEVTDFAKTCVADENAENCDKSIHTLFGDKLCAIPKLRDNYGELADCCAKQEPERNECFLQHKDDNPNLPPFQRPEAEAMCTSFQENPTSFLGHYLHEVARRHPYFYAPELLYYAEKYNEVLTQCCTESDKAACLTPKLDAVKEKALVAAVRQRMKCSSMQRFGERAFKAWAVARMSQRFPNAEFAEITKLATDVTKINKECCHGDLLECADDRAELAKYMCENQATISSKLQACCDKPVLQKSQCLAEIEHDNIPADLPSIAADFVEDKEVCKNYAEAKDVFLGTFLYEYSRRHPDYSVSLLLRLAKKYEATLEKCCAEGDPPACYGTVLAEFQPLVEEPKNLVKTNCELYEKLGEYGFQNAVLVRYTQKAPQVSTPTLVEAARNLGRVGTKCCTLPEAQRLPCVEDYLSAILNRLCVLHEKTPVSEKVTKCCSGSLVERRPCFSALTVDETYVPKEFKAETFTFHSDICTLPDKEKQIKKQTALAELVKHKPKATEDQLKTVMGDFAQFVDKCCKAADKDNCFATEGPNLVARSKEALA

Mus musculus [1] = test: Inhibition of NMDA-induced convulsions in mice by the compound when administered by intravenous route; format: functional
How it was run: (§1)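 Male CD-1 mice (18-29 g); test compound given iv (1 min) or po (1 h) before icv NMDA (1 nmol/mouse). Animals observed 30 min for generalized seizures and scored protected if none occurred. Percentage protected per group recorded; ED50 estimated with 95% confidence limits.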

Mus musculus [2] = test: Inhibition of NMDA-induced convulsions in mice by the compound when administered by peroral route; format: functional; conditions: po; how it was run: as §1
Rattus norvegicus [3] = test: Preischemic effect of the compound in the MACo model in rats measured 24 hr after occlusion at an intravenous dose of 0.1 mg/kg.; format: functional
How it was run: (§2)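 Permanent distal MCA electrocoagulation in male Sprague-Dawley rats (280-350 g) under chloral hydrate (400 mg/kg ip), normothermic; compound iv 5 min before occlusion, in 3% DMSO in water. At 24 h, 0.5 mm coronal slices stained with 2% TTC (37 °C, 20 min); infarct volume by trapezoidal rule, n = 8; reduction vs vehicle.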

Rattus norvegicus [4] = test: Preischemic effect of the compound in the MACo model in rats measured 24 h after occlusion at an intravenous dose of 1 mg/kg.; format: functional; how it was run: as §2
[5] = biological target: Glutamate receptor ionotropic, AMPA (Rattus norvegicus, UniProt P19490+P19491+P19492+P19493); test: Inhibition of binding of [3H]AMPA to Ionotropic glutamate receptor AMPA in synaptic membranes of rat cerebral cortex; format: cell membranes
How it was run: (§3)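 Rat cortical membrane radioligand binding; compounds from 5 mM DMSO stock tested at five concentrations, 10 nM to 100 µM, with a reference compound as internal control.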

[6] = Effective dose was evaluated; format: functional
[7] = biological target: Glutamate receptor ionotropic, kainate; test: Inhibition of binding of [3H]kainate to Ionotropic glutamate receptor kainate in synaptic membranes of rat cerebral cortex; format: cell membranes; how it was run: as §3
Rattus norvegicus [8] = test: Preischemic effect of the compound in the MACo model in rats measured 24 hr after occlusion at an intravenous dose of 3 mg/kg.; format: functional; how it was run: as §2
Rattus norvegicus [9] = species on record: Rattus norvegicus; test: Percent damage reduction; format: functional; set-up: concentration or dose not given beside the values; how it was run: as §2
[10] = Inhibition of binding of [3H]CPP in presence of glutamate to glutamate binding site of N-methyl-D-aspartate glutamate receptor in synaptic membranes of rat cerebral cortex; format: cell membranes
Rattus norvegicus [11] = test: Preischemic effect of the compound in the MACo model in rats measured 24 hr after occlusion at an intravenous dose of 0.3 mg/kg.; format: functional; how it was run: as §2
Rattus norvegicus [12] = test: Postischemic effect of the compound in the MACo model in rats measured 24 hr after occlusion at an intravenous dose of 1 mg/kg.; format: functional
How it was run: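 Male Sprague-Dawley rats (280-350 g), permanent distal MCA electrocoagulation under chloral hydrate; single iv bolus 1 mg/kg given 6 h after occlusion, vehicle 3% DMSO in water. Infarct volume from TTC-stained 0.5 mm coronal slices 24 h after occlusion, trapezoidal rule, n = 8.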

Log Ki (Glutamate NMDA receptor) | RSA tR (Albumin) | Structure (SMILES) | further results
-7.69 |  | COc1ccc(NC(=O)NCc2ccc(NC(=O)/C=C/c3c(C(=O)[O-])[nH]c4cc(Cl)cc(Cl)c34)cc2)cc1.[Na+] | 
 | 141.2 min | O=C(/C=C/c1c(C(=O)[O-])[nH]c2cc(Cl)cc(Cl)c12)NC12CC3CC(CC(C3)C1)C2.[Na+] | 
-7.93 |  | C[C@@H](NC(N)=O)c1ccc(NC(=O)/C=C/c2c(C(=O)[O-])[nH]c3cc(Cl)cc(Cl)c23)cc1.[Na+] | 
 | 23.2 min | Nc1ccc(NC(=O)/C=C/c2c(C(=O)[O-])[nH]c3cc(Cl)cc(Cl)c23)cc1.[Na+] | 
-8.8 | 28.3 min | NC(=O)Nc1ccc(NC(=O)/C=C/c2c(C(=O)[O-])[nH]c3cc(Cl)cc(Cl)c23)cc1.[Na+] | ED50 (Mus musculus [1]): 0.55 mg/kg; ED50 (Mus musculus [2]): 9.6 mg/kg
-7.91 | 34.1 min | CC/N=C(\S)NCc1ccc(NC(=O)/C=C/c2c(C(=O)[O-])[nH]c3cc(Cl)cc(Cl)c23)cc1.[Na+] | 
 | 25.7 min | O=C(/C=C/c1c(C(=O)[O-])[nH]c2cc(Cl)cc(Cl)c12)NC1CCCCC1.[Na+] | 
 | 31.6 min | CC(=O)Nc1ccc(NC(=O)/C=C/c2c(C(=O)[O-])[nH]c3cc(Cl)cc(Cl)c23)cc1.[Na+] | 
-7.83 |  | O=C(/C=C/c1c(C(=O)[O-])[nH]c2cc(Cl)cc(Cl)c12)Nc1ccc(CNC(=O)Nc2cccnc2)cc1.[Na+] | 
-8.2 |  | C[C@H](NC(N)=O)c1ccc(NC(=O)/C=C/c2c(C(=O)[O-])[nH]c3cc(Cl)cc(Cl)c23)cc1.[Na+] | 
 | 66.9 min | O=C(/C=C/c1c(C(=O)[O-])[nH]c2cc(Cl)cc(Cl)c12)NCc1ccccc1.[Na+] | 
-8.15 | 29.6 min | O=C(/C=C/c1c(C(=O)[O-])[nH]c2cc(Cl)cc(Cl)c12)Nc1ccc(CNC(=O)NC2CCOCC2)cc1.[Na+] | 
-8.62 |  | CCNC(=O)NCc1ccc(NC(=O)/C=C/c2c(C(=O)[O-])[nH]c3cc(Cl)cc(Cl)c23)cc1.[Na+] | 
-8.67 | 40.7 min | NC(=O)NCc1ccc(NC(=O)/C=C/c2c(C(=O)[O-])[nH]c3cc(Cl)cc(Cl)c23)cc1.[Na+] | Infarct volume (Rattus norvegicus [3]): 61.9 mm**3; ED50 (Mus musculus [1]): 0.07 mg/kg; Infarct volume (Rattus norvegicus [4]): 38.9 mm**3; Ki [5]: 105 µM; ED50 [6]: 0.2 mg/kg; Log Ki [7]: -4.68; Infarct volume (Rattus norvegicus [8]): 27.8 mm**3; damage reduction (Rattus norvegicus [9]): 41% [middle of 5 runs]; Log Ki [10]: -3.48; Infarct volume (Rattus norvegicus [11]): 36.4 mm**3; Infarct volume (Rattus norvegicus [12]): 54.7 mm**3; ED50 (Mus musculus [2]): 2 mg/kg
-7.7 |  | O=C(/C=C/c1c(C(=O)[O-])[nH]c2cc(Cl)cc(Cl)c12)Nc1ccc(CNC(=O)Nc2ccccc2)cc1.[Na+] | 
-8.2 | 33.9 min | NC(=O)NCCc1ccc(NC(=O)/C=C/c2c(C(=O)[O-])[nH]c3cc(Cl)cc(Cl)c23)cc1.[Na+] | ED50 (Mus musculus [1]): 0.14 mg/kg; ED50 (Mus musculus [2]): 17.3 mg/kg
-8.25 |  | O=C(/C=C/c1c(C(=O)[O-])[nH]c2cc(Cl)cc(Cl)c12)Nc1ccc(CNC(=O)NC2CC2)cc1.[Na+] | 
-8.57 |  | O=C(O)CNC(=O)NCc1ccc(NC(=O)/C=C/c2c(C(=O)[O-])[nH]c3cc(Cl)cc(Cl)c23)cc1.[Na+] | 
-8.49 | 60.1 min | O=C(/C=C/c1c(C(=O)[O-])[nH]c2cc(Cl)cc(Cl)c12)Nc1ccccc1.[Na+] [GAVESTINEL SODIUM] | ED50 (Mus musculus [1]): 0.06 mg/kg; ED50 (Mus musculus [2]): 6 mg/kg
 | 12.1 min | O=c1[nH]c2cc(Cl)c(Cl)c([N+](=O)[O-])c2[nH]c1=O [LICOSTINEL] | 
